The subject of one assay is Saccharomyces cerevisiae. As to the kind of experiment: Fold resistance, ratio of IC50 for Saccharomyces cerevisiae BY740 expressing ribosomal protein cyh2 and harboring mutation in rpl28 to IC50 for Saccharomyces cerevisiae […]. Format: functional. The essentials: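 Four isogenic S. cerevisiae strain pairs, each differing only by presence or absence of cyh2, exposed to varying compound concentrations; growth read by optical density; IC50 derived per strain, resistance as ratio between paired strains.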

Another assay concerns MDA-MB-231. The experiment in a line: Antiproliferative activity against human MDA-MB-231 cells assessed as incorporation of [3H]thymidine in nuclear DNA at 2.5 uM after 24 hrs by scintillation counting. The format is functional, cell-based. The essentials: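 Each of three tumour cell lines incubated with compound at 2.5 μM for 24 h, then [³H]thymidine added to monitor DNA synthesis; initial proliferation screen.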

In assay [1] the target is T1, Elongation factor 1-alpha 1 (Homo sapiens) (UniProt P68104).
T1 sequence (whole entry): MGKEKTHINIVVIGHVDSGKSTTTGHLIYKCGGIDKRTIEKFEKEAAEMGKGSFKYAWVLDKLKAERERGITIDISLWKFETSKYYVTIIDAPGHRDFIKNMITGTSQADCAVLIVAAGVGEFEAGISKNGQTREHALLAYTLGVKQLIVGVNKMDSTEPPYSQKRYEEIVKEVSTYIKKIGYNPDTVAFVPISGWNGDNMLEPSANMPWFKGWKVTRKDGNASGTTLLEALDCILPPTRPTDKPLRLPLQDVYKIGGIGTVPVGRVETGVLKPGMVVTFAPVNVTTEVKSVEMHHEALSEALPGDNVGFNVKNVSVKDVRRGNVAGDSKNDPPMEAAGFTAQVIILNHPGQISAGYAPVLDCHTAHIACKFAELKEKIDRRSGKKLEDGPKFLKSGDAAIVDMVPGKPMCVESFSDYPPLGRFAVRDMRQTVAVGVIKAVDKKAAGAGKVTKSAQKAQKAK
The experiment in a line: Inhibition of eEF1A-mediated tRNA binding to ternary complex at 200 uM after 10 mins by filtration binding assay. The method, boiled down:
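Ribosomes (89 pmol) in 20 mM HEPES pH 7.4, 100 mM KCl, 10 mM MgCl₂, 1 mM DTT with 200 ng poly(U), 2.2 μg eEF1A, 150 μM GDPNP and 200 μM compound, before 10 pmol [¹⁴C]Phe-tRNA^Phe added; 10 min at 37°C; nitrocellulose filtration, scintillation counting.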

Assay [2] deals with Elongation factor 2 (Homo sapiens) (UniProt P13639). As to the kind of experiment: Inhibition of eEF2-mediated tRNA translocation assessed as inhibition of phenylalanyl puromycin formation. The essentials:
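Set up as eEF1A binding assay but with GTP; 5 min at 37°C, compound added to 200 μM final, 5 min at room temperature, then eEF2, puromycin and GTP added; 10 min at 37°C; ethyl acetate-extractable phenylalanyl-puromycin counted by scintillation.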

This is an account of results in ChEMBL document CHEMBL1221230, “Inhibition of eukaryotic translation elongation by cycloheximide and lactimidomycin” (Nat Chem Biol, 2010).

The structures appear in SMILES notation. Activity calls are given as the source filed them. The calls are words filed in the database; no cut-off is given here.

For `C/C(=C\[C@H](C)C(=O)C[C@H](O)CC1CC(=O)NC(=O)C1)[C@@H]1OC(=O)/C=C/CC/C=C/C=C\[C@@H]1C` [LACTIMIDOMYCIN], in the assay with Saccharomyces cerevisiae, the “Ratio IC50” value was 20.5. For the same compound, the result with MDA-MB-231 was inactive. Further, the inhibition entry in assay [1] was “inactive”. Besides, the inhibition entry in assay [2] was “Active”.
